Experimental data: ChEMBL document CHEMBL1629548, “In vitro activities of tigecycline against clinical isolates of Aeromonas, Vibrio, and Salmonella species in Taiwan” (2008)

What was measured:
Salmonella typhimurium [1] = assay: Antimicrobial activity against Salmonella serotype Typhimurium assessed as susceptible isolate by FDA method; assay type: functional, Salmonella enterica subsp. enterica serovar Typhimurium
Method in brief: (§1)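 Susceptibility categories assigned from tigecycline broth microdilution MICs (CLSI method, 0.03–128 μg/ml) using US FDA or EUCAST breakpoints, as named in each line.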

Salmonella [2] = assay: Antimicrobial activity against Salmonella serogroup O7 assessed as susceptible isolate by EUCAST method; assay type: functional; method in brief: as §1
Salmonella [3] = assay: Antimicrobial activity against Salmonella serogroup O7 assessed as intermediate isolate by EUCAST method; assay type: functional; method in brief: as §1
[4] = Antimicrobial activity against Salmonella serotype Choleraesuis assessed as resistant isolate by FDA method; assay type: functional, Salmonella enterica subsp. enterica serovar Choleraesuis
Method in brief: (§2)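 Tigecycline MICs for clinical isolates (Taiwan) were determined by broth microdilution over 0.03 to 128 μg/ml. A control strain was included, and its MICs had to fall within the recommended range. Susceptible, intermediate and resistant categories were assigned from the MICs using US FDA and EUCAST breakpoints.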

Vibrio cholerae [5] = assay: Antimicrobial activity against Vibrio cholerae non-O1 assessed as intermediate isolate by EUCAST method; assay type: functional; method in brief: as §2
Aeromonas hydrophila [6] = assay: Antimicrobial activity against Aeromonas hydrophila assessed as intermediate isolate by EUCAST method; assay type: functional; method in brief: as §1
Salmonella [7] = assay: Antimicrobial activity against Salmonella serogroup O8 assessed as intermediate isolate by EUCAST method; assay type: functional; method in brief: as §1
Aeromonas hydrophila [8] = assay: Antimicrobial activity against Aeromonas hydrophila assessed as susceptible isolate by FDA method; assay type: functional; method in brief: as §1
Vibrio parahaemolyticus [9] = assay: Antimicrobial activity against Vibrio parahaemolyticus assessed as intermediate isolate by EUCAST method; assay type: functional; method in brief: as §1
Salmonella typhimurium [10] = assay: Antimicrobial activity against Salmonella serotype Typhimurium assessed as intermediate isolate by EUCAST method; assay type: functional, Salmonella enterica subsp. enterica serovar Typhimurium; method in brief: as §1
Vibrio cholerae [11] = assay: Antimicrobial activity against Vibrio cholerae non-O1 assessed as resistant isolate by EUCAST method; assay type: functional; method in brief: as §2
Aeromonas sobria [12] = assay: Antimicrobial activity against Aeromonas sobria assessed as susceptible isolate by FDA method; assay type: functional; method in brief: as §1
Aeromonas sobria [13] = assay: Antimicrobial activity against Aeromonas sobria assessed as susceptible isolate by EUCAST method; assay type: functional; method in brief: as §1
Vibrio cholerae [14] = assay: Antimicrobial activity against Vibrio cholerae non-O1 assessed as intermediate isolate by FDA method; assay type: functional; method in brief: as §2
Vibrio parahaemolyticus [15] = assay: Antimicrobial activity against Vibrio parahaemolyticus assessed as susceptible isolate by FDA method; assay type: functional; method in brief: as §1
[16] = Antimicrobial activity against Salmonella serotype Choleraesuis assessed as resistant isolate by EUCAST method; assay type: functional, Salmonella enterica subsp. enterica serovar Choleraesuis; method in brief: as §2
Salmonella [17] = assay: Antimicrobial activity against Salmonella serogroup O7 assessed as susceptible isolate by FDA method; assay type: functional; method in brief: as §1
Aeromonas sobria [18] = assay: Antimicrobial activity against Aeromonas sobria assessed as intermediate isolate by FDA method; assay type: functional; method in brief: as §2
[19] = Antimicrobial activity against Salmonella serotype Choleraesuis assessed as intermediate isolate by FDA method; assay type: functional, Salmonella enterica subsp. enterica serovar Choleraesuis; method in brief: as §2
Aeromonas hydrophila [20] = assay: Antimicrobial activity against Aeromonas hydrophila assessed as intermediate isolate by FDA method; assay type: functional; method in brief: as §2
Salmonella [21] = assay: Antimicrobial activity against Salmonella serogroup O7 assessed as intermediate isolate by FDA method; assay type: functional; method in brief: as §1
Vibrio cholerae [22] = assay: Antimicrobial activity against Vibrio cholerae non-O1 assessed as resistant isolate by FDA method; assay type: functional; method in brief: as §2
Salmonella [23] = assay: Antimicrobial activity against Salmonella serogroup O9 assessed as intermediate isolate by EUCAST method; assay type: functional; method in brief: as §2
Vibrio parahaemolyticus [24] = assay: Antimicrobial activity against Vibrio parahaemolyticus assessed as intermediate isolate by FDA method; assay type: functional; method in brief: as §2
Vibrio parahaemolyticus [25] = assay: Antimicrobial activity against Vibrio parahaemolyticus assessed as susceptible isolate by EUCAST method; assay type: functional; method in brief: as §1
Vibrio vulnificus [26] = assay: Antimicrobial activity against Vibrio vulnificus assessed as susceptible isolate by EUCAST method; assay type: functional; method in brief: as §1
[27] = Antimicrobial activity against Salmonella serotype Choleraesuis assessed as susceptible isolate by FDA method; assay type: functional, Salmonella enterica subsp. enterica serovar Choleraesuis; method in brief: as §2
Aeromonas sobria [28] = assay: Antimicrobial activity against Aeromonas sobria assessed as intermediate isolate by EUCAST method; assay type: functional; method in brief: as §1
Aeromonas caviae [29] = assay: Antimicrobial activity against Aeromonas caviae assessed as intermediate isolate by FDA method; assay type: functional; method in brief: as §1
Salmonella [30] = assay: Antimicrobial activity against Salmonella serogroup O9 assessed as intermediate isolate by FDA method; assay type: functional; method in brief: as §1
Aeromonas hydrophila [31] = assay: Antimicrobial activity against Aeromonas hydrophila assessed as susceptible isolate by EUCAST method; assay type: functional; method in brief: as §1
Vibrio vulnificus [32] = assay: Antimicrobial activity against Vibrio vulnificus assessed as susceptible isolate by FDA method; assay type: functional; method in brief: as §1
Vibrio cholerae [33] = assay: Antimicrobial activity against Vibrio cholerae non-O1 assessed as susceptible isolate by FDA method; assay type: functional; method in brief: as §2
Salmonella [34] = assay: Antimicrobial activity against Salmonella serogroup O8 assessed as susceptible isolate by EUCAST method; assay type: functional; method in brief: as §1
Vibrio cholerae [35] = assay: Antimicrobial activity against Vibrio cholerae non-O1 assessed as susceptible isolate by EUCAST method; assay type: functional; method in brief: as §2
[36] = Antimicrobial activity against Salmonella serotype Choleraesuis assessed as intermediate isolate by EUCAST method; assay type: functional, Salmonella enterica subsp. enterica serovar Choleraesuis; method in brief: as §2
Salmonella [37] = assay: Antimicrobial activity against Salmonella serogroup O9 assessed as susceptible isolate by FDA method; assay type: functional; method in brief: as §1
Salmonella [38] = assay: Antimicrobial activity against Salmonella serogroup O8 assessed as intermediate isolate by FDA method; assay type: functional; method in brief: as §1
Salmonella typhimurium [39] = assay: Antimicrobial activity against Salmonella serotype Typhimurium assessed as susceptible isolate by EUCAST method; assay type: functional, Salmonella enterica subsp. enterica serovar Typhimurium; method in brief: as §1
Salmonella typhimurium [40] = assay: Antimicrobial activity against Salmonella serotype Typhimurium assessed as intermediate isolate by FDA method; assay type: functional, Salmonella enterica subsp. enterica serovar Typhimurium; method in brief: as §1
Salmonella [41] = assay: Antimicrobial activity against Salmonella serogroup O8 assessed as susceptible isolate by FDA method; assay type: functional; method in brief: as §1
Aeromonas caviae [42] = assay: Antimicrobial activity against Aeromonas caviae assessed as susceptible isolate by EUCAST method; assay type: functional; method in brief: as §1
Aeromonas caviae [43] = assay: Antimicrobial activity against Aeromonas caviae assessed as susceptible isolate by FDA method; assay type: functional; method in brief: as §2
Aeromonas caviae [44] = assay: Antimicrobial activity against Aeromonas caviae assessed as intermediate isolate by EUCAST method; assay type: functional; method in brief: as §2
Vibrio vulnificus [45] = assay: Antimicrobial activity against Vibrio vulnificus assessed as intermediate isolate by EUCAST method; assay type: functional; method in brief: as §2
Vibrio vulnificus [46] = assay: Antimicrobial activity against Vibrio vulnificus assessed as intermediate isolate by FDA method; assay type: functional; method in brief: as §1
Aeromonas caviae [47] = assay: Antimicrobial activity against Aeromonas caviae assessed as resistant isolate by FDA method; assay type: functional; method in brief: as §2
Salmonella [48] = assay: Antimicrobial activity against Salmonella serogroup O9 assessed as susceptible isolate by EUCAST method; assay type: functional; method in brief: as §1

Question: Which Activity (Salmonella typhimurium [1]) does the source give for `CN(C)c1cc(NC(=O)CNC(C)(C)C)c(O)c2c1C[C@H]1C[C@H]3[C@H](N(C)C)C(O)=C(C(N)=O)C(=O)[C@@]3(O)C(O)=C1C2=O` [TIGECYCLINE] here?
Answer: 100%

Question: And the Activity (Salmonella [2])?
Answer: 100%

Question: And the Activity (Salmonella [3])?
Answer: 0%

Question: And the Activity [4]?
Answer: 0%

Question: And the Activity (Vibrio cholerae [5])?
Answer: 0%

Question: What about the Activity (Aeromonas hydrophila [6]) of the same molecule?
Answer: 1.2%

Question: What about the Activity (Salmonella [7]) of the same molecule?
Answer: 0%

Question: And the Activity (Aeromonas hydrophila [8])?
Answer: 100%

Question: And the Activity (Vibrio parahaemolyticus [9])?
Answer: 0%

Question: What about the Activity (Salmonella typhimurium [10]) of the same molecule?
Answer: 1.6%

Question: What about the Activity (Vibrio cholerae [11]) of the same molecule?
Answer: 0%

Question: And the Activity (Aeromonas sobria [12])?
Answer: 100%

Question: And the Activity (Aeromonas sobria [13])?
Answer: 100%

Question: And the Activity (Vibrio cholerae [14])?
Answer: 0%

Question: And the Activity (Vibrio parahaemolyticus [15])?
Answer: 100%

Question: What about the Activity [16] of the same molecule?
Answer: 0%

Question: And the Activity (Salmonella [17])?
Answer: 100%

Question: And the Activity (Aeromonas sobria [18])?
Answer: 0%

Question: And the Activity [19]?
Answer: 0%

Question: What about the Activity (Aeromonas hydrophila [20]) of the same molecule?
Answer: 0%

Question: What about the Activity (Salmonella [21]) of the same molecule?
Answer: 0%

Question: What about the Activity (Vibrio cholerae [22]) of the same molecule?
Answer: 0%

Question: What about the Activity (Salmonella [23]) of the same molecule?
Answer: 0%

Question: And the Activity (Vibrio parahaemolyticus [24])?
Answer: 0%

Question: What about the Activity (Vibrio parahaemolyticus [25]) of the same molecule?
Answer: 100%

Question: What about the Activity (Vibrio vulnificus [26]) of the same molecule?
Answer: 100%

Question: What about the Activity [27] of the same molecule?
Answer: 100%

Question: What about the Activity (Aeromonas sobria [28]) of the same molecule?
Answer: 0%

Question: What about the Activity (Aeromonas caviae [29]) of the same molecule?
Answer: 1.6%

Question: And the Activity (Salmonella [30])?
Answer: 0%

Question: And the Activity (Aeromonas hydrophila [31])?
Answer: 98.8%

Question: And the Activity (Vibrio vulnificus [32])?
Answer: 100%

Question: What about the Activity (Vibrio cholerae [33]) of the same molecule?
Answer: 100%

Question: What about the Activity (Salmonella [34]) of the same molecule?
Answer: 100%

Question: What about the Activity (Vibrio cholerae [35]) of the same molecule?
Answer: 100%

Question: What about the Activity [36] of the same molecule?
Answer: 1.6%

Question: What about the Activity (Salmonella [37]) of the same molecule?
Answer: 100%

Question: And the Activity (Salmonella [38])?
Answer: 0%

Question: And the Activity (Salmonella typhimurium [39])?
Answer: 98.4%

Question: What about the Activity (Salmonella typhimurium [40]) of the same molecule?
Answer: 0%

Question: And the Activity (Salmonella [41])?
Answer: 100%

Question: And the Activity (Aeromonas caviae [42])?
Answer: 96.8%

Question: And the Activity (Aeromonas caviae [43])?
Answer: 98.4%

Question: What about the Activity (Aeromonas caviae [44]) of the same molecule?
Answer: 1.6%

Question: What about the Activity (Vibrio vulnificus [45]) of the same molecule?
Answer: 0%

Question: And the Activity (Vibrio vulnificus [46])?
Answer: 0%

Question: And the Activity (Aeromonas caviae [47])?
Answer: 0%

Question: What about the Activity (Salmonella [48]) of the same molecule?
Answer: 100%
